Results taken from ChEMBL document CHEMBL5055684, “Into Deep Water: Optimizing BCL6 Inhibitors by Growing into a Solvated Pocket” (J Med Chem, 2021).

System: not listed separately
Experiment: Permeability of the compound by PAMPA
Assay type: ADME
Conditions: read-out: permeability (converted)

Row | Papp [×10⁻⁶ cm/s] | Compound
1 | < 0.2 | Cc1nnc(C(C)Nc2cc(=O)n(C)c3ccc(Nc4ccnc(Cl)c4C#N)cc23)o1 (centres undefined)
2 | 8.5 | CC(Nc1cc(=O)n(CC2CC2)c2ccc(Nc3ccnc(Cl)c3C#N)cc12)c1ncccn1 (centres undefined)
3 | 1 | CC(Nc1cc(=O)n(C)c2ccc(Nc3ccnc(Cl)c3C#N)cc12)c1ncco1 (centres undefined)
4 | 1.8 | CC(Nc1cc(=O)n(C)c2ccc(Nc3ccnc(Cl)c3C#N)cc12)c1ncn(C)n1 (centres undefined)
5 | < 0.2 | CNC(=O)C(C)Nc1cc(=O)n(C)c2ccc(Nc3ccnc(Cl)c3C#N)cc12 (centres undefined)
6 | 0.8 | C[C@@H](Nc1cc(=O)n(C)c2ccc(Nc3ccnc(Cl)c3C#N)cc12)c1ncccn1
7 | 21 | CC(Nc1cc(=O)n(CC2CCC2)c2ccc(Nc3ccnc(Cl)c3C#N)cc12)c1ncccn1 (centres undefined)
8 | 5.6 | Cc1cnc(C(C)Nc2cc(=O)n(C)c3ccc(Nc4ccnc(Cl)c4C#N)cc23)nc1 (centres undefined)
9 | 1.8 | Cn1c(=O)cc(NC(C)(C)c2ncccn2)c2cc(Nc3ccnc(Cl)c3C#N)ccc21
10 | 14 | CC(Nc1cc(=O)n(C)c2ccc(Nc3ccnc(Cl)c3C#N)cc12)c1ncc(C2CC2)cn1 (centres undefined)
11 | 35 | Cn1c(=O)cc(NC(C)(C)c2ncc(C3CC3)cn2)c2cc(Nc3ccnc(Cl)c3C#N)ccc21

System: Mus musculus
Experiment: Toxicity in BALB/c mouse at 1 mg/kg, iv or 5 mg/kg, po
Assay type: organism-based
Conditions: in vivo

Row | Compound | Activity
12 | Cn1c(=O)cc(NC(C)(C)c2ncc(C3CC3)cn2)c2cc(Nc3ccnc(Cl)c3C#N)ccc21 | Non-Toxic

System: not listed separately
Experiment: Plasma concentration in BALB/c mouse assessed as unbound fraction at 1 mg/kg, iv or 5 mg/kg, po
Assay type: ADME, organism-based
Conditions: not given
Method in brief: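 Unbound fraction measured by equilibrium dialysis in mouse plasma.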

Row | fraction unbound | Compound
13 | 0.013 | Cn1c(=O)cc(NC(C)(C)c2ncc(C3CC3)cn2)c2cc(Nc3ccnc(Cl)c3C#N)ccc21

Biological target: B-cell lymphoma 6 protein (Homo sapiens, UniProt P41182)
Experiment: Inhibition of BCOR peptide binding to human BCL6 expressed in Escherichia coli measured after 270 mins by BCOR ULight TR-FRET assay
Conditions: not given
Method in brief: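 Biochemical TR-FRET assay with the BTB domain of BCL6 (not full-length protein) and a short corepressor-derived peptide, measuring inhibition of their binding. The result is reported as an IC50.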

Row | IC50 [nM] | Compound
14 | < 30 | CNC(=O)COc1cc2cc(Nc3nc(N4CCC(C(=O)N(C)C)CC4)ncc3Cl)cc(OC)c2n(C)c1=O
